Results as given in ChEMBL document CHEMBL1671677, “Role of AbeS, a novel efflux pump of the SMR family of transporters, in resistance to antimicrobial agents in Acinetobacter baumannii” (2009).
≈ marks a conversion by molar mass, not a printed value. Calls of active or inactive are those of the source.

Tests used:
Acinetobacter baumannii [1] = test: Antibacterial activity against abeS-deficient Acinetobacter baumannii AC0037 by CLSI broth microdilution method; assay type: functional
[2] = target: T1, QacEdelta1 SMR family efflux pump (Acinetobacter baumannii) (UniProt Q2FD83); test: Inhibition of Acinetobacter baumannii abeS expressed in Escherichia coli KAM32 assessed as decrease in increase in bromide accumulation
T1 sequence (whole entry): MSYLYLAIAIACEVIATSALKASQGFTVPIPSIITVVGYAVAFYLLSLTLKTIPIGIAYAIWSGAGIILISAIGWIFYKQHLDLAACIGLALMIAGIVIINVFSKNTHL
Outline: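 EtBr accumulation in E. coli KAM32 (lacks AcrAB, YdhE) carrying pUC18 or pVBS1 (abeS). CCCP, a proton motive force uncoupler, added to 25 μg/ml final after 20 min with substrate. Cells lysed; supernatant fluorescence read at excitation 530 nm, emission 600 nm. Relative fluorescence taken as accumulated EtBr. Mean plus SD of three independent experiments.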

Acinetobacter baumannii [3] = test: Ratio of MIC for Acinetobacter baumannii AC0037 to MIC for abeS-deficient Acinetobacter baumannii AC0037; assay type: functional
Outline: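 MICs were determined by broth dilution and interpreted per CLSI criteria for the parental A. baumannii AC0037 and its abeS null mutant. The mutant was made by electroporating a plasmid carrying abeS disrupted by a kanamycin-resistance cassette, for double homologous recombination, and selected on 50 μg/ml kanamycin plus 80 μg/ml ticarcillin. The ratio is the parental MIC over the mutant MIC.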

Escherichia coli [4] = test: Antibacterial activity against Escherichia coli KAM32 harboring plasmid pUC18 by CLSI broth microdilution method; assay type: functional
Acinetobacter baumannii [5] = test: Antibacterial activity against Acinetobacter baumannii AC0037 by CLSI broth microdilution method; assay type: functional
Escherichia coli [6] = test: Antibacterial activity against Escherichia coli KAM32 harboring recombinant plasmid pVBS1 encoding Acinetobacter baumannii abeS gene by CLSI broth microdilution method; assay type: functional
Acinetobacter baumannii [7] = test: Antibacterial activity against abeS sigma abeS-deficient Acinetobacter baumannii AC0037 by CLSI broth microdilution method; assay type: functional
Escherichia coli [8] = test: Ratio of MIC for Escherichia coli KAM32 harboring recombinant plasmid pVBS1 encoding Acinetobacter baumannii abeS gene to MIC for Escherichia coli KAM32 harboring plasmid pUC18
Escherichia coli [9] = test: Antibacterial activity against Escherichia coli KAM32 harboring recombinant plasmid pVBS1 encoding Acinetobacter baumannii abeS gene by CLSI broth microdilution method in presence of 25 ug/ml efflux pump inhibitor CCCP; assay type: functional
Escherichia coli [10] = test: Antibacterial activity against Escherichia coli KAM32 harboring plasmid pUC18 by CLSI broth microdilution method in presence of 25 ug/ml efflux pump inhibitor CCCP; assay type: functional

| SMILES | Activity (Acinetobacter baumannii [1]) | inhibition [2] | Ratio (Acinetobacter baumannii [3]) | MIC (Escherichia coli [4]) [µg/mL] | MIC (Acinetobacter baumannii [5]) [µg/mL] | MIC (Escherichia coli [6]) [µg/mL] | MIC (Acinetobacter baumannii [7]) [µg/mL] | MIC (Acinetobacter baumannii [1]) [µg/mL] | Ratio (Escherichia coli [8]) | MIC (Escherichia coli [9]) [µg/mL] | MIC (Escherichia coli [10]) [µg/mL] |
| --- | --- | --- | --- | --- | --- | --- | --- | --- | --- | --- | --- |
| CC(C)(O/N=C(\C(=O)N[C@@H]1C(=O)N2C(C(=O)[O-])=C(C[n+]3ccccc3)CS[C@H]12)c1csc(N)n1)C(=O)O | inactive | – | – | – | – | – | – | – | – | – | – |
| C[C@@H](O)[C@H]1C(=O)N2C(C(=O)O)=C(SCCNC=N)C[C@H]12 | inactive | – | – | – | – | – | – | – | – | – | – |
| C[C@@H](O)[C@H]1C(=O)N2C(C(=O)O)=C(S[C@@H]3CN[C@H](C(=O)N(C)C)C3)[C@H](C)[C@H]12 | inactive | – | – | – | – | – | – | – | – | – | – |
| N#CC(C#N)=NNc1cccc(Cl)c1 | – | Active | – | – | – | – | – | – | – | – | – |
| CN(C)c1ccc2cc3ccc(N(C)C)cc3nc2c1 [ACRIDINE ORANGE] | – | – | 4 | 16 (≈ 60.3 µM) | 200 (≈ 754 µM) | 80 | 125 (≈ 471 µM) | 50 (≈ 188 µM) | 5 | – | – |
| NCC[C@H](O)C(=O)N[C@@H]1C[C@H](N)[C@@H](O[C@H]2O[C@H](CN)[C@@H](O)[C@H](O)[C@H]2O)[C@H](O)[C@H]1O[C@H]1O[C@H](CO)[C@@H](O)[C@H](N)[C@H]1O [AMIKACIN] | – | – | 1 | 1 (≈ 1.71 µM) | 256 (≈ 437 µM) | 2 | 256 (≈ 437 µM) | 256 (≈ 437 µM) | 2 | 0.15 | 0.15 |
| CCBr [BROMOETHANE] | – | – | 8 | 2 (≈ 18.4 µM) | 1020 (≈ 9400 µM) | 8 | > 512 | 128 (≈ 1170 µM) | 4 | – | – |
| O=C(N[C@H](CO)[C@H](O)c1ccc([N+](=O)[O-])cc1)C(Cl)Cl [CHLORAMPHENICOL] | – | – | 4 | 0.2 (≈ 0.619 µM) | 256 (≈ 792 µM) | 0.2 | 128 (≈ 396 µM) | 64 (≈ 198 µM) | 1 | – | – |
| N=C(NCCCCCCNC(=N)NC(=N)Nc1ccc(Cl)cc1)NC(=N)Nc1ccc(Cl)cc1 [CHLORHEXIDINE] | – | – | 2 | 2 (≈ 3.96 µM) | 32 (≈ 63.3 µM) | 4 | 32 (≈ 63.3 µM) | 16 (≈ 31.7 µM) | 2 | – | – |
| N=C(N)c1ccc(-c2cc3ccc(C(=N)N)cc3[nH]2)cc1 [DAPI] | – | – | 4 | 0.5 (≈ 1.8 µM) | 2 (≈ 7.21 µM) | 2 | 2 (≈ 7.21 µM) | 0.5 (≈ 1.8 µM) | 4 | – | – |
| C[C@H](CCC(=O)O)[C@H]1CC[C@H]2[C@@H]3CC[C@@H]4C[C@H](O)CC[C@]4(C)[C@H]3C[C@H](O)[C@]12C [DEOXYCHOLIC ACID] | – | – | >16 | 125 (≈ 318 µM) | > 2050 | 3120 | 512 (≈ 1300 µM) | 128 (≈ 326 µM) | 25 | 5 | < 0.25 |
| CC[C@H]1OC(=O)[C@H](C)[C@@H](O[C@H]2C[C@@](C)(OC)[C@@H](O)[C@H](C)O2)[C@H](C)[C@@H](O[C@@H]2O[C@H](C)C[C@H](N(C)C)[C@H]2O)[C@](C)(O)C[C@@H](C)C(=O)[C@H](C)[C@@H](O)[C@]1(C)O [ERYTHROMYCIN] | – | – | 8 | 4 (≈ 5.45 µM) | 64 (≈ 87.2 µM) | 24 | 32 (≈ 43.6 µM) | 8 (≈ 10.9 µM) | 6 | 0.25 | < 0.05 |
| CCn1cc(C(=O)O)c(=O)c2ccc(C)nc21 [NALIDIXIC ACID] | – | – | 2 | 1 (≈ 4.31 µM) | 256 (≈ 1100 µM) | 1 | 256 (≈ 1100 µM) | 128 (≈ 551 µM) | 1 | – | – |
| CCn1cc(C(=O)O)c(=O)c2cc(F)c(N3CCNCC3)cc21 [NORFLOXACIN] | – | – | 2 | 0.06 (≈ 0.188 µM) | 512 (≈ 1600 µM) | 0.12 | > 128 | 256 (≈ 802 µM) | 2 | 0.001 | 0.001 |
| CO[C@@H]1[C@@H](OC(N)=O)[C@@H](O)[C@H](Oc2ccc3c(O)c(NC(=O)c4ccc(O)c(CC=C(C)C)c4)c(=O)oc3c2C)OC1(C)C [NOVOBIOCIN] | – | – | 3 | 4 (≈ 6.53 µM) | 120 (≈ 196 µM) | 20 | 84 (≈ 137 µM) | 40 (≈ 65.3 µM) | 5 | < 0.5 | < 0.5 |
| C[n+]1ccc(-c2cc[n+](C)cc2)cc1.[Cl-].[Cl-] [PARAQUAT DICHLORIDE] | – | – | 2 | 64 | 800 | 128 | 800 | 400 | 2 | < 2.5 | < 2.5 |
| COC(=O)c1ccccc1-c1c2ccc(=N)cc-2oc2cc(N)ccc12.Cl [RHODAMINE123] | – | – | 2 | 8 | 128 | 32 | 128 | 64 | 4 | – | – |
| CO[C@H]1/C=C/O[C@@]2(C)Oc3c(C)c(O)c4c(O)c(c(/C=N/N5CCN(C)CC5)c(O)c4c3C2=O)NC(=O)/C(C)=C\C=C\[C@H](C)[C@H](O)[C@@H](C)[C@@H](O)[C@@H](C)[C@H](OC(C)=O)[C@@H]1C [RIFAMPIN] | – | – | – | – | 2 (≈ 2.43 µM) | – | 2 (≈ 2.43 µM) | 2 (≈ 2.43 µM) | – | – | – |
| CCCCCCCCCCCCOS(=O)(=O)[O-].[Na+] [SODIUM LAURYL SULFATE] | – | – | >16 | 50 | > 256 | 800 | 128 | 16 | 16 | < 5 | < 5 |
| CN(C)[C@@H]1C(O)=C(C(N)=O)C(=O)[C@@]2(O)C(O)=C3C(=O)c4c(O)cccc4[C@@](C)(O)[C@H]3C[C@@H]12 [TETRACYCLINE] | – | – | 1 | 0.5 (≈ 1.13 µM) | 64 (≈ 144 µM) | 1 | 64 (≈ 144 µM) | 64 (≈ 144 µM) | 2 | – | – |
| [Cl-].c1ccc([P+](c2ccccc2)(c2ccccc2)c2ccccc2)cc1 [TETRAPHENYLPHOSPHONIUM CHLORIDE] | – | – | 5 | 8 | 1500 | 16 | > 500 | 300 | 2 | 0.25 | 0.25 |
| COc1cc(Cc2cnc(N)nc2N)cc(OC)c1OC [TRIMETHOPRIM] | – | – | 1 | 0.125 (≈ 0.431 µM) | 64 (≈ 220 µM) | 0.2 | 64 (≈ 220 µM) | 64 (≈ 220 µM) | 2 | – | – |
